ChEMBL document CHEMBL1177821, “Structure-activity relationships and hepatic safety risks of thiazole agonists of the thrombopoietin receptor” (Bioorg Med Chem Lett, 2010)
Blank lines part the entries; values can stand above or below the compound they belong to. Active and inactive are the calls of the source. No cut-off for these calls is given here.

Columns and labels:
Thrombopoietin receptor = target: T1, Thrombopoietin receptor (Homo sapiens, UniProt P40238); assay: Agonist activity at human TPO receptor expressed in murine BaF3 cells
T1 sequence (P40238 whole entry): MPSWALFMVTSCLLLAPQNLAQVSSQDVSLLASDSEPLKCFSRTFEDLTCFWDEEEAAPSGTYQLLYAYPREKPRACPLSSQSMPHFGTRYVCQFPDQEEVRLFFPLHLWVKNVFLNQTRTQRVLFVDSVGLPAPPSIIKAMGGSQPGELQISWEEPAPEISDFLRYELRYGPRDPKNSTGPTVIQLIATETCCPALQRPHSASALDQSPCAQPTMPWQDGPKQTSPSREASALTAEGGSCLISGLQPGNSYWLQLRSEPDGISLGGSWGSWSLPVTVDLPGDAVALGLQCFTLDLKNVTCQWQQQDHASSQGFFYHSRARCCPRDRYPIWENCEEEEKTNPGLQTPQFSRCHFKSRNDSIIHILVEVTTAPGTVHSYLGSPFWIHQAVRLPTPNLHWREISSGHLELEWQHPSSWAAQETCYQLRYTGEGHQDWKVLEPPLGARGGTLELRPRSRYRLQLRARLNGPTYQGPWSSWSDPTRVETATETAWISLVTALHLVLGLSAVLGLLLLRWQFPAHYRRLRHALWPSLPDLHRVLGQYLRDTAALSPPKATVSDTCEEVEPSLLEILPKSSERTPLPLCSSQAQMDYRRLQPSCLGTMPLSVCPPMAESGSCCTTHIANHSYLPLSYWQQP

Rattus norvegicus [1] = assay: Toxicity in rat assessed as change in clinical pathology at 10 to 150 mg/kg, po after 4 days; type: organism-based; parameters: dose 10-150 mg/kg, route oral; conditions: in vivo, 96 h
How it was run: (§1)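 Rats dosed orally once daily for four days at 10, 50 or 150 mg/kg, four animals per dose. Clinical pathology including ALT and bilirubin checked on days 1 and 5. Histopathology examined.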

Mus musculus [2] = species: Mus musculus; assay: Increase of platelets level in human TPO receptor transgenic mouse measured after 6 days; type: functional, organism-based
How it was run: (§2)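 Human TPO receptor transgenic mice (knock-out/human knock-in of receptor exons 8–10, spanning the transmembrane domain) and wild-type mice given compound on days 0 and 1. Platelets counted on day 6.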

Rattus norvegicus [3] = assay: Toxicity in rat assessed as histopathological changes at 10 to 150 mg/kg, po after 4 days; type: organism-based; parameters: dose 10-150 mg/kg, route oral; conditions: in vivo, 96 h
How it was run: as §1

Mus musculus [4] = species: Mus musculus; assay: Increase of platelets level in mouse measured after 6 days; type: functional, organism-based
How it was run: as §2

[5] = Cmax in rat at 500 mg/kg, po; type: ADME, organism-based; parameters: dose 500 mg/kg, route oral; conditions: in vivo
How it was run: (§3)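 Rats given single oral doses of 50, 250 or 500 mg/kg, with a separate vehicle control group in each study. Mean Cmax (µg/mL) and mean AUC0–24 (µg h/mL) taken as total (bound plus unbound) plasma concentrations.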

[6] = Cmax in rat at 50 mg/kg, po; type: ADME, organism-based; parameters: dose 50 mg/kg, route oral; conditions: in vivo
How it was run: as §3

Rattus norvegicus [7] = assay: Toxicity in rat assessed as elevation of ALT level at 500 mg/kg, po; type: organism-based; parameters: dose 500 mg/kg, route oral; conditions: in vivo
How it was run: (§4)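 Single oral doses of 50, 250 or 500 mg/kg given to rats, each study with its own control group. Mean serum AST and ALT (IU/L) measured. Histopathology of liver also examined.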

Rattus norvegicus [8] = assay: Toxicity in rat assessed as elevation of AST level at 50 mg/kg, po; type: organism-based; parameters: dose 50 mg/kg, route oral; conditions: in vivo
How it was run: as §4

Rattus norvegicus [9] = assay: Toxicity in rat assessed as elevation of AST level at 250 mg/kg, po; type: organism-based; parameters: dose 250 mg/kg, route oral; conditions: in vivo
How it was run: as §4

[10] = Cmax in rat at 250 mg/kg, po; type: ADME, organism-based; parameters: dose 250 mg/kg, route oral; conditions: in vivo
How it was run: as §3

Rattus norvegicus [11] = assay: Toxicity in rat assessed as elevation of ALT level at 50 mg/kg, po; type: organism-based; parameters: dose 50 mg/kg, route oral; conditions: in vivo
How it was run: as §4

[12] = AUC (0 to 24 hrs) in rat at 250 mg/kg, po; type: ADME, organism-based; parameters: time < 24 hr, dose 250 mg/kg, route oral; conditions: plasma
How it was run: as §3

Rattus norvegicus [13] = assay: Toxicity in rat assessed as elevation of ALT level at 250 mg/kg, po; type: organism-based; parameters: dose 250 mg/kg, route oral; conditions: in vivo
How it was run: as §4

[14] = AUC (0 to 24 hrs) in rat at 500 mg/kg, po; type: ADME, organism-based; parameters: time < 24 hr, dose 500 mg/kg, route oral; conditions: plasma
How it was run: as §3

[15] = AUC (0 to 24 hrs) in rat at 50 mg/kg, po; type: ADME, organism-based; parameters: time < 24 hr, dose 50 mg/kg, route oral; conditions: plasma
How it was run: as §3

Rattus norvegicus [16] = assay: Toxicity in rat assessed as elevation of AST level at 500 mg/kg, po; type: organism-based; parameters: dose 500 mg/kg, route oral; conditions: in vivo
How it was run: as §4

EC50 (Thrombopoietin receptor): 100 nM
Structure (SMILES): O=C(Nc1nc(-c2ccc(F)c(C(F)(F)F)c2)cs1)c1cnc(N2CCC(C(=O)O)CC2)c(Cl)c1

EC50 (Mus musculus [2]): 7 µg·h/mL | EC50 (Thrombopoietin receptor): 89 nM
Structure (SMILES): O=C(Nc1nc(-c2ccc(F)c(C(F)(F)F)c2)c(F)s1)c1cnc(N2CCC(C(=O)O)CC2)c(Cl)c1
Activity (Rattus norvegicus [1]): Non-toxic | Activity (Rattus norvegicus [3]): Non-toxic | Activity (Mus musculus [4]): inactive

EC50 (Thrombopoietin receptor): 66 nM
Structure (SMILES): Cc1sc(NC(=O)c2cnc(N3CCC(C(=O)O)CC3)c(Cl)c2)nc1-c1ccc(F)c(C(F)(F)F)c1

EC50 (Thrombopoietin receptor): 160 nM
Structure (SMILES): CCc1sc(NC(=O)c2cnc(N3CCC(C(=O)O)CC3)c(Cl)c2)nc1-c1ccc(F)c(C(F)(F)F)c1

EC50 (Thrombopoietin receptor): 86 nM
Structure (SMILES): O=C(Nc1nc(-c2ccc(F)c(C(F)(F)F)c2)c(Cl)s1)c1cnc(N2CCC(C(=O)O)CC2)c(Cl)c1

EC50 (Thrombopoietin receptor): 574 nM
Structure (SMILES): O=C(Nc1nc(-c2ccc(F)c(C(F)(F)F)c2)ns1)c1cnc(N2CCC(C(=O)O)CC2)c(Cl)c1

EC50 (Thrombopoietin receptor): 130 nM
Structure (SMILES): CCCc1sc(NC(=O)c2cnc(N3CCC(C(=O)O)CC3)c(Cl)c2)nc1-c1ccc(F)c(C(F)(F)F)c1

EC50 (Thrombopoietin receptor): > 898 nM
Structure (SMILES): N#Cc1sc(NC(=O)c2cnc(N3CCC(C(=O)O)CC3)c(Cl)c2)nc1-c1ccc(F)c(C(F)(F)F)c1

Second part, the compound before the results:

Structure (SMILES): O=C(Nc1nc(-c2ccc(F)c(Br)c2)c(F)s1)c1cnc(N2CCC(C(=O)O)CC2)c(Cl)c1
EC50 (Thrombopoietin receptor): 670 nM

Structure (SMILES): CCOCc1cc(-c2nc(NC(=O)c3cnc(N4CCC(C(=O)O)CC4)c(Cl)c3)sc2F)ccc1F
EC50 (Thrombopoietin receptor): > 970 nM

Structure (SMILES): O=C(Nc1nc(-c2ccc(F)c(Cl)c2)c(F)s1)c1cnc(N2CCC(C(=O)O)CC2)c(Cl)c1
EC50 (Thrombopoietin receptor): 480 nM

Structure (SMILES): O=C(Nc1nc(-c2ccc(Cl)c(Cl)c2)c(F)s1)c1cnc(N2CCC(C(=O)O)CC2)c(Cl)c1
EC50 (Thrombopoietin receptor): > 1000 nM

Structure (SMILES): O=C(Nc1nc(-c2cccc(C(F)(F)F)c2F)c(F)s1)c1cnc(N2CCC(C(=O)O)CC2)c(Cl)c1
EC50 (Thrombopoietin receptor): 702 nM

Structure (SMILES): CC(C)Cc1cc(-c2nc(NC(=O)c3cnc(N4CCC(C(=O)O)CC4)c(Cl)c3)sc2F)ccc1F
EC50 (Thrombopoietin receptor): 58 nM

Structure (SMILES): CCCCc1cc(-c2nc(NC(=O)c3cnc(N4CCC(C(=O)O)CC4)c(Cl)c3)sc2F)ccc1F
EC50 (Thrombopoietin receptor): 220 nM

Structure (SMILES): O=C(Nc1nc(-c2ccc(F)c(OC(F)(F)F)c2)c(F)s1)c1cnc(N2CCC(C(=O)O)CC2)c(Cl)c1
EC50 (Thrombopoietin receptor): 620 nM

Structure (SMILES): O=C(Nc1ccn(-c2cccc(C(F)(F)F)c2F)n1)c1cnc(N2CCC(C(=O)O)CC2)c(Cl)c1
EC50 (Thrombopoietin receptor): > 811 nM

Structure (SMILES): O=C(Nc1nc(-c2ccc(F)c(OCC(F)(F)F)c2)c(F)s1)c1cnc(N2CCC(C(=O)O)CC2)c(Cl)c1
EC50 (Thrombopoietin receptor): 950 nM

Structure (SMILES): O=C(Nc1nc(-c2cccc(C(F)(F)F)c2F)cs1)c1cnc(N2CCC(C(=O)O)CC2)c(Cl)c1
Cmax [5]: 84000 ng/mL | Cmax [6]: 20000 ng/mL | Activity (Rattus norvegicus [7]): 579 IU/L | Activity (Rattus norvegicus [1]): Non-toxic | EC50 (Mus musculus [2]): 27 µg·h/mL | Activity (Rattus norvegicus [8]): 1937 IU/L | Activity (Rattus norvegicus [9]): 2952 IU/L | Cmax [10]: 48000 ng/mL | Activity (Rattus norvegicus [11]): 442 IU/L | Activity (Rattus norvegicus [3]): Non-toxic | AUC(0-t) at 24 h [12]: 832 µg·h/mL | Activity (Rattus norvegicus [13]): 450 IU/L | AUC(0-t) at 24 h [14]: 1490 µg·h/mL | AUC(0-t) at 24 h [15]: 84 µg·h/mL | Activity (Rattus norvegicus [16]): 3495 IU/L | Activity (Mus musculus [4]): inactive
